Screening results deposited in PubChem by several laboratories.
An excerpt weighted towards active compounds, which were near 3.5% of everything screened.
PAFAH1B2 FP inh: PAFAH1B2 enzyme inhibitors, primary screen, biochemical, fluorescence polarization, human; 340,000 tested, 1.2% active; inhibition, % at 3.39 µM; AID 492953, 2010; recombinant PAFAH1B2, FP-rhodamine activity probe;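 active means inhibition above the mean of all tested compounds plus 3 SD, cut at about 24% in these data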
PREPL inh: PREPL enzyme inhibitors, primary screen, biochemical, fluorescence polarization | recombinant PREPL, fluorescence polarization activity-based probe | Prolyl endopeptidase-like (Homo sapiens), Q4J6C6 | 320,000 tested, 0.68% active | inhibition, % at 5.96 µM; in the data active means inhibition above about 43%
Apaf1 inhib: inhibitors of human Apaf-1 apoptosome, primary screen, biochemical, DEVD-Rh110 fluorescence, uHTS | Apoptotic protease-activating factor 1 (Homo sapiens), O14727 | reconstituted apoptosome caspase-3 activity | inhibition, % at 20 µM | 330,000 tested, 0.71% active | AID 489030, 2010; active means inhibition of at least 40% at 20 µM
Target sequence (O14727 whole entry, looked up): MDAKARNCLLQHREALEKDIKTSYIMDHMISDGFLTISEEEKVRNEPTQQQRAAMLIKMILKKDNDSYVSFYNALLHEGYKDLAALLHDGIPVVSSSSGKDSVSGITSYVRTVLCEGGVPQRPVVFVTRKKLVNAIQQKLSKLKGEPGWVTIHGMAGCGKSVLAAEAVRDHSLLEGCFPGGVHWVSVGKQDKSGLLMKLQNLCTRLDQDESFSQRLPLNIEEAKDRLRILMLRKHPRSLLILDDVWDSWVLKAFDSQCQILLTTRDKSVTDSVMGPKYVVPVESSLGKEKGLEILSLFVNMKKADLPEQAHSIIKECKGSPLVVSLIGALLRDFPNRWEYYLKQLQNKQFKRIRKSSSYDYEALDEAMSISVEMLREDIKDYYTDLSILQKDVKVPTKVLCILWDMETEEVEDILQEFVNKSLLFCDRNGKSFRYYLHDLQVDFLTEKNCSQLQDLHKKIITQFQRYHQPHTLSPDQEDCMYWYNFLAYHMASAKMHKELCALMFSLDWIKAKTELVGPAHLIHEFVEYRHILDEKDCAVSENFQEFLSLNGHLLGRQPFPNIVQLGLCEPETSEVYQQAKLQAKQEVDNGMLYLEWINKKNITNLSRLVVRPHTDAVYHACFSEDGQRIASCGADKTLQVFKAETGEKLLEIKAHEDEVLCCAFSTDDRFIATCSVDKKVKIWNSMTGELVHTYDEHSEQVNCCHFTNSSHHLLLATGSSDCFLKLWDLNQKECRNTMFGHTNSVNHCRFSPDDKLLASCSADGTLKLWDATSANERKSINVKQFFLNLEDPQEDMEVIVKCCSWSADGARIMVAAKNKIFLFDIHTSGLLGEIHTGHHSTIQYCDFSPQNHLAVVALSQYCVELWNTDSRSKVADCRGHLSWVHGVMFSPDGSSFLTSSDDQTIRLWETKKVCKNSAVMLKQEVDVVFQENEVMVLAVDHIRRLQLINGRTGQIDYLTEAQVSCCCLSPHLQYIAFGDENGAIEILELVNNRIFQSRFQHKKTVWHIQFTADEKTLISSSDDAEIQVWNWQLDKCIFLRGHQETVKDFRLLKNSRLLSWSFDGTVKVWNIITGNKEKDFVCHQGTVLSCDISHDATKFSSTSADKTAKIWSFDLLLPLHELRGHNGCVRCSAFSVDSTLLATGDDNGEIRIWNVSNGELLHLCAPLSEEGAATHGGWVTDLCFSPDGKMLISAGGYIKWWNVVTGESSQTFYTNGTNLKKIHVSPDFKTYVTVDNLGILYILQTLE
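System: reconstituted apoptosome with Apaf-1, cytochrome c, caspase-9, procaspase-3, dATP; Signal: Rh110 fluorescence intensity; Schedule: 30 min compound preincubation, 50 min activation, room temperature; Reagent: cytochrome c trigger plus (Z-DEVD)2-Rh110 caspase-3 substrate.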
PAFAH2 FP inh: PAFAH2 enzyme inhibitors, primary screen, biochemical, fluorescence polarization, human. Platelet-activating factor acetylhydrolase 2, cytoplasmic (Homo sapiens), Q99487. 340,000 tested, 0.99% active. inhibition, % at 3.39 µM. recombinant PAFAH2, FP-rhodamine activity probe;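 active means inhibition above the mean over all tested compounds plus 3 SD, cut at about 30% in these data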;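 further: inhibitors block probe labeling of enzyme so polarization drops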
pPAFAH FP inh: pPAFAH enzyme inhibitors, primary screen, biochemical, fluorescence polarization, human | Platelet-activating factor acetylhydrolase (Homo sapiens), Q13093 | recombinant pPAFAH, FP-rhodamine probe fluorescence polarization | inhibition, % at 3.39 µM | 330,000 tested, 1.5% active | AID 463082, 2010;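 active means inhibition above the mean inhibition across the screen plus 3 SD, cut at about 25% in these data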;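 further: inhibitors block binding of the rhodamine activity-based probe so polarization drops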
PAFAH1B3 FP inh: PAFAH1B3 enzyme inhibitors, primary screen, biochemical, fluorescence polarization, human | Platelet-activating factor acetylhydrolase IB subunit alpha1 (Homo sapiens), Q15102 | recombinant PAFAH1B3, FP-rhodamine probe | inhibition, % at 3.39 µM | 340,000 tested, 0.28% active | AID 492972, 2010;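 active means inhibition above the screen-wide average of all tested compounds plus 3 SD, cut at about 25% in these data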
Apaf-1 inh conf2: Apaf-1 inhibitors, single-dose retest, confirmation, biochemical, fluorescence, DEVD-Rh110, 20 µM; reconstituted apoptosome, caspase-3 DEVD-Rh110 fluorescence; inhibition, % at 20 µM; 1,800 tested, 25% active; shares compounds with Apaf1 inhib;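 active means mean inhibition of at least 40% at 20 µM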
Rh110 interf inh: Rh110 fluorescence interference by putative Apaf-1 inhibitors, confirmation, artefact control for Apaf-1 inhibitor project, biochemical, 20 µM; shares compounds with Apaf1 inhib; quenched caspase reaction; activation (fluorescence interference), % at 20 µM; 1,800 tested, under 10 active; AID 504615, 2011;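 active means signal rise of 40% or more at 20 µM, treated as a fluorescence artifact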
Apaf1 inh interf: fluorescence interference of Apaf-1 inhibitor hits, dose response, artefact control for Apaf-1 inhibitor project. shares compounds with Apaf1 inhib. fluorescence interference counterscreen, Apaf-1 assay format. IC50, µM. 460 tested, under 10 active; call rule not given here
Hits are given with their value.

How did CN(CC(=O)Nc1cccc(F)c1)C(=O)c1ccc(N2CCCC2)c([N+](=O)[O-])c1 do in these assays?
PAFAH1B2 FP inh: inactive; PREPL inh: inactive; Apaf1 inhib: inactive; PAFAH2 FP inh: inactive; pPAFAH FP inh: inactive; PAFAH1B3 FP inh: inactive

Results for CCC(C)(C)c1ccc(OCCCC[n+]2ccc(C)cc2)c(C(C)(C)CC)c1 ?
PREPL inh: inactive; Apaf1 inhib: 48.4; pPAFAH FP inh: inactive; Apaf-1 inh conf2: inactive; Rh110 interf inh: inactive

What do the screens show for `COc1ccc(C(=O)COC(=O)CCCN=C2NS(=O)(=O)c3ccccc32)c(OC)c1`?
PAFAH1B2 FP inh: inactive; PREPL inh: inactive; Apaf1 inhib: 51; PAFAH2 FP inh: inactive; pPAFAH FP inh: inactive; PAFAH1B3 FP inh: inactive; Apaf-1 inh conf2: inactive; Rh110 interf inh: inactive

What do the screens show for `Cc1ccc(C(=O)NCC(=O)OCC(=O)NC(C)c2ccccc2)s1` (centres undefined)?
PAFAH1B2 FP inh: inactive; PREPL inh: inactive; Apaf1 inhib: inactive; PAFAH2 FP inh: inactive; pPAFAH FP inh: inactive; PAFAH1B3 FP inh: inactive

How did COc1ccc(NC(=S)Nc2cccc3cnccc23)cc1 do in these assays?
PAFAH1B2 FP inh: inactive; PREPL inh: inactive; Apaf1 inhib: 95; PAFAH2 FP inh: inactive; pPAFAH FP inh: inactive; PAFAH1B3 FP inh: inactive; Apaf-1 inh conf2: inactive; Rh110 interf inh: inactive

Results for Cc1cccc(NC2=C(NCCO)C(=O)c3ccccc3C2=O)c1 ?
PAFAH1B2 FP inh: inactive; PREPL inh: inactive; Apaf1 inhib: 56.3; PAFAH2 FP inh: inactive; pPAFAH FP inh: inactive; PAFAH1B3 FP inh: inactive; Apaf-1 inh conf2: inactive; Rh110 interf inh: inactive

Results for COc1ccc(C(=O)OCC(=O)Nc2sccc2C(N)=O)cc1OC ?
PAFAH1B2 FP inh: inactive; PREPL inh: inactive; Apaf1 inhib: inactive; PAFAH2 FP inh: inactive; pPAFAH FP inh: inactive; PAFAH1B3 FP inh: inactive

How did O=C(c1ccccc1)c1ccc2nc(N3CCN(C(=O)c4ccco4)CC3)c3nncn3c2c1 do in these assays?
PAFAH1B2 FP inh: inactive; PREPL inh: inactive; Apaf1 inhib: inactive; PAFAH2 FP inh: inactive; pPAFAH FP inh: inactive; PAFAH1B3 FP inh: inactive

Results for C=CCNC(=S)Nc1sc2c(c1C(N)=O)CCCC2 ?
PREPL inh: inactive; Apaf1 inhib: inactive; pPAFAH FP inh: inactive

What do the screens show for `O=C(NCc1ccccn1)C1CCN(S(=O)(=O)c2cnc[nH]2)CC1`?
PAFAH1B2 FP inh: inactive; PREPL inh: inactive; Apaf1 inhib: inactive; PAFAH2 FP inh: inactive; pPAFAH FP inh: inactive; PAFAH1B3 FP inh: inactive

What do the screens show for `N#CCOc1ccccc1CNC[C@H]1O[C@@H](n2cnc(C(N)=O)n2)[C@H](O)[C@@H]1O`?
PAFAH1B2 FP inh: inactive; PAFAH2 FP inh: inactive; PAFAH1B3 FP inh: inactive

How did CCOc1ccc(NC(=S)Nc2cccc3cnccc23)cc1 do in these assays?
PAFAH1B2 FP inh: inactive; PREPL inh: inactive; Apaf1 inhib: 96; PAFAH2 FP inh: inactive; pPAFAH FP inh: inactive; PAFAH1B3 FP inh: inactive; Apaf-1 inh conf2: inactive; Rh110 interf inh: inactive

What do the screens show for `CCCCc1c(C)c(C#N)c2[nH]c3ccccc3n2c1=O`?
PAFAH1B2 FP inh: inactive; PREPL inh: inactive; Apaf1 inhib: 45.3; PAFAH2 FP inh: inactive; pPAFAH FP inh: inactive; PAFAH1B3 FP inh: inactive; Apaf-1 inh conf2: 49.8; Rh110 interf inh: inactive; Apaf1 inh interf: inactive

Results for CC1=NN(c2ccc(C)cc2)C(=O)/C1=C\c1ccc(Br)s1 ?
PAFAH1B2 FP inh: inactive; PREPL inh: inactive; Apaf1 inhib: 89.1; PAFAH2 FP inh: inactive; pPAFAH FP inh: inactive; PAFAH1B3 FP inh: inactive; Apaf-1 inh conf2: inactive; Rh110 interf inh: inactive

Results for CC(=O)NC1=C(NC2CCS(=O)(=O)C2)C(=O)c2ccccc2C1=O (centres undefined) ?
PAFAH1B2 FP inh: inactive; PREPL inh: inactive; Apaf1 inhib: 40.8; PAFAH2 FP inh: inactive; pPAFAH FP inh: inactive; PAFAH1B3 FP inh: inactive; Apaf-1 inh conf2: inactive; Rh110 interf inh: inactive

How did Oc1ccc(C=Nc2cccc3ncccc23)c(O)c1 do in these assays?
PAFAH1B2 FP inh: inactive; PREPL inh: inactive; Apaf1 inhib: 87; PAFAH2 FP inh: inactive; pPAFAH FP inh: inactive; PAFAH1B3 FP inh: inactive; Apaf-1 inh conf2: inactive; Rh110 interf inh: inactive

How did CCOC(=O)c1ccc(-n2[nH]c(-c3ccccc3)cc2=O)cc1 do in these assays?
PAFAH1B2 FP inh: inactive; PREPL inh: inactive; Apaf1 inhib: 43; PAFAH2 FP inh: inactive; pPAFAH FP inh: inactive; PAFAH1B3 FP inh: inactive; Apaf-1 inh conf2: inactive; Rh110 interf inh: inactive

How did CCOc1ccc(NC(=S)Nc2cccc3ccccc23)cc1 do in these assays?
PAFAH1B2 FP inh: inactive; PREPL inh: inactive; Apaf1 inhib: 66; PAFAH2 FP inh: inactive; pPAFAH FP inh: inactive; PAFAH1B3 FP inh: inactive; Apaf-1 inh conf2: inactive; Rh110 interf inh: inactive

What do the screens show for `O=C(Cc1ccccc1)NCC(=O)N/N=C/c1ccc([N+](=O)[O-])s1`?
PAFAH1B2 FP inh: inactive; PREPL inh: inactive; Apaf1 inhib: inactive; PAFAH2 FP inh: inactive; pPAFAH FP inh: inactive; PAFAH1B3 FP inh: inactive
